Reference: PubChem BioAssay AID1040 (The Scripps Research Institute Molecular Screening Center, 2008)
Out of some 200,000 compounds screened, about 2,000 (1%) were called active.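 The calls were made as follows: active = inhibition above the campaign mean inhibition of all tested compounds plus 3 SD (cut at about 20% in these data); inactive = the rest.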 What follows is part of a selection rich in actives, with near analogues and random picks from the rest.

Each molecule was assayed against Neuropeptide Y receptor type 1 (Homo sapiens) (UniProt P25929) (assay: blockers of human neuropeptide Y Y1 receptor – cell-based, primary screen (AID 1040;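 also: 0% = DMSO wells given NPY plus isoproterenol and 100% = isoproterenol alone without NPY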)). Details: HEK293-CNG Y1 cells, membrane potential fluorescence; at 3.6 µM; stronger effect = higher value; NPY at EC95, then isoproterenol.
Chain of Neuropeptide Y receptor type 1 (Homo sapiens) (P25929 whole entry, looked up): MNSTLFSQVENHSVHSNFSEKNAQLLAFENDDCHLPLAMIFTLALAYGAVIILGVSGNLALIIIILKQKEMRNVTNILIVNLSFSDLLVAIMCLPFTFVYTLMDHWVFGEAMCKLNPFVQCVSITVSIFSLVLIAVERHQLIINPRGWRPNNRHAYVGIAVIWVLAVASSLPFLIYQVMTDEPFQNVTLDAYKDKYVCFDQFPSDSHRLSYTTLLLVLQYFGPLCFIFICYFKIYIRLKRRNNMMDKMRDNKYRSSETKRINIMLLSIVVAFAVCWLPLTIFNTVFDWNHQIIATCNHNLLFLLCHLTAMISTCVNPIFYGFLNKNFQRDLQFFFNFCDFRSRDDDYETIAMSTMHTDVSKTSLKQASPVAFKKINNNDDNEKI
Summary of the method: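 Assay system: HEK293 cells with Y1 receptor plus CNG channel | Probe or stimulus: NPY (25 nM), isoproterenol (1 µM), Ro 20-1724 (25 µM) | Timing: Compound incubation 1 h at room temperature, readout 45 min post-stimulation | Measured by: Membrane-potential fluorescent dye readout | Benchmarks: High control isoproterenol alone, low control NPY with isoproterenol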

inhibition, active:
COc1cc2c(C(=O)N3CCN(C)CC3)c(CSc3ccccc3)n(C)c2cc1Br 23.3%
Cc1ccc(OCC(=O)Nc2cccc3c2CCCC3)cc1C 21.6%
CC(=O)N1CC(C)c2scc(C)[n+]2-c2ccccc21 (configuration not stated) 23.1%
CCN1CCN(c2c(Cl)cccc2NC(=O)c2ccc(Br)o2)CC1 23.8%
N=c1n(CCc2ccccc2)c2ccccc2n1Cc1ccccc1F 24.2%
O=C(c1cc(-c2ccc(O)cc2)on1)N1CCCc2ccccc21 25.5%
N=c1c2c(-c3ccccc3)c(-c3ccccc3)n(Cc3ccccc3)c2ncn1CCCO 73.2%
O=C(CSc1nc2cc3c(cc2c(=O)n1CCC1=CCCCC1)OCO3)NCc1ccco1 26.8%
Cc1nc(-c2ccccc2)sc1C(=O)/C=C/c1ccccc1 21.8%

inhibition, inactive:
CCCc1[nH]nc2c1C(c1c(C)nn(-c3ccccc3)c1Cl)C(C#N)=C(N)O2 (configuration not stated) -1.69%
Cc1ccc(N2C(=O)C3CC3C2=O)cc1 (configuration not stated) -4.56%
Cn1c(-c2ccccc2)c[n+]2c1CCCCC2 6%
S=c1[nH]nc(Nc2ccccc2)s1 7.84%
COc1ccc(CCNC2=C(Cl)C(=O)N(Cc3ccccc3)C2=O)cc1OC -3.95%
NS(=O)(=O)c1ccc(N=Cc2ccc(Br)s2)cc1 2.13%
O=C(NCCc1ccc(F)cc1)c1n[nH]c2ccccc12 -0.22%
COc1cc(OC)c(NC(=O)c2ccc(Br)o2)cc1Cl 0%
C=CCOC(=O)C1=C(C)OC(N)=C(C#N)C1c1ccc(F)cc1 (configuration not stated) -1.17%
CN(C)S(=O)(=O)c1cccc(NC(=O)COC(=O)c2cc(=O)[nH]c(=O)[nH]2)c1 0.75%
CCCOC(=O)c1cc2ccccc2oc1=O 1.89%
CCCC(=O)Nc1nc2ccc(NC(=O)c3cccnc3)cc2s1 2.46%
O=C(O)c1ccccc1-c1ccccc1C(=O)Nc1nccs1 2.4%
Cc1ccc(-n2nc3ccc(NC(=O)/C=C/c4ccco4)cc3n2)cc1C 6.59%
Cc1ncc([N+](=O)[O-])n1CCOC(=O)c1ccc(Br)cc1 -0.91%
O=C(CN1CCCCC1)Nc1ccccc1Cl -2.44%
COc1ccc2oc(=O)c(C(=O)N3CCCC3)cc2c1 1%
O=C(CCCn1c(SCC(=O)c2ccc(F)cc2)nc2ccccc2c1=O)NCc1ccco1 3.6%
O=C(/C=C/c1ccc(OCc2c(F)cccc2Cl)cc1)N1CCOCC1 5.45%
COc1ccc(NC(=O)/C(C#N)=C\c2cc(OC)c(OCc3ccc(C(=O)O)cc3)cc2Br)cc1 2.86%
CC(=O)Nc1nc2ccccc2n1Cc1ccc(C)cc1 6.94%
COCCNC(=O)c1onc(CSc2cccc(C)c2)c1C(=O)O 9.11%
CCC(C)NC(=O)CN(C1CCCCC1)S(C)(=O)=O (configuration not stated) 0.13%
O=c1c2ccccc2c(-c2ccccc2)nn1-c1ccccn1 4.37%
O=C(Nn1c(SCc2ccc([N+](=O)[O-])cc2)nc2ccccc2c1=O)c1ccc(F)cc1 3.79%
CSc1ccc(S(=O)(=O)NC2CCCCC2)cc1 -0.27%
O=C1Nc2cc(Cl)c(Cl)cc2N(O)N1c1ccccc1Cl 1.81%
O=C(Cc1cccs1)Nc1cccc(-c2nc3ccccc3[nH]2)c1 3.86%
COc1ccccc1NC(=O)COC(=O)Cc1ccc(S(=O)(=O)N2CCCCC2)s1 -4.82%
Cc1nonc1C(=O)N/N=C/c1ccc(O)cc1 -0.92%
CCCOc1ccccc1C1CC(=O)Nc2cc3c(cc21)OCO3 (configuration not stated) 8.29%
O=C(O)CCC(=O)Nc1nc2ccc([N+](=O)[O-])cc2s1 -1.24%
O=C(CC(Cc1ccccc1)C(=O)O)NCCc1ccc2c(c1)OCO2 (configuration not stated) 8.49%
CC(=O)c1ccc(N2CCN(S(=O)(=O)c3c(C)[nH]c(=O)[nH]c3=O)CC2)cc1 -3.11%
Cc1ccc(SCC(=O)c2sc(-c3ccccc3)nc2C)cc1 8.05%
Cc1nc2cc(NC(=O)NC3CC3)ccc2n1C -0.07%
CCC1(CC)Cc2ccccc2-c2nc3ccccc3c(=O)n21 12.8%
NC(N)=N/N=C/c1ccc(Cl)c([N+](=O)[O-])c1 3.89%
